Screening results as filed in PubChem.
In the library only some 1.9% were active in any assay of this set; here they are far more common.
VIM-2 inhibitor = inhibitors of Pseudomonas aeruginosa VIM-2 metallo-beta-lactamase; 290,000 compounds, 0.89% hits; purified VIM-2, nitrocefin hydrolysis, epi-absorbance fluorescence; inhibition, % at 5.6 µM; AID 1527;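 active = inhibition above the mean of all tested compounds plus 3 SD, cutoff set per screening run, cut at about 7.5% in these data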;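 note: red hydrolysis product quenches plate fluorescence so inhibitors raise well fluorescence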
NadD block = blocks S. aureus nicotinate mononucleotide adenylyltransferase | AID 602399 | inhibition, % at 20 µM | 360,000 compounds, 0.78% hits | purified NadD enzyme, colorimetric absorbance read-out; in the data active = inhibition above about 26%
IMP-1 inh-1 = inhibitors of Pseudomonas aeruginosa IMP-1 metallo-beta-lactamase. purified IMP-1, nitrocefin hydrolysis, epi-absorbance fluorescence. inhibition, % at 5.6 µM. 290,000 compounds, 0.45% hits;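 active = inhibition above the mean plus 3 SD of all compounds in the same screening run, cut at about 4.5% in these data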
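System: Purified IMP-1 | Read-out basis: Percent enzyme inhibition | Controls: IMP-1 with DMSO as 0%, enzyme-free DMSO as 100% | Replicates: One well per compound | Doses: 5.6 µM nominal single concentration | Detection: Epi-absorbance fluorescence, 480 nm excitation, 530 nm emission | Incubation: 25 °C, 15 min preincubation, 25 min reaction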
core dimer inh = HCV core protein dimerization inhibition; 300,000 compounds, 0.33% hits; TR-FRET GST/Flag-core106 dimerization, 1536-well; inhibition, % at 5 µM; AID 1899;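 active = inhibition above the mean of all tested compounds plus 3 SD, set per screening campaign, cut at about 45% in these data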
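Assay system: tagged HCV core106 pair (GST and Flag); medium: KF-containing HEPES buffer, pH 7.45, DTT, CHAPS, BSA; also added: Eu donor and XL665 acceptor anti-tag antibodies; dosing: 5 µM single dose; timing: compound-protein-antibody incubation 4 h at 22.5 °C; signal: TR-FRET 671 and 617 nm emission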
IMP-1 inh-2 = selectivity counter-screen for VIM-2 inhibitors: IMP-1 metallo-beta-lactamase inhibitors; shares compounds with VIM-2 inhibitor; purified IMP-1, nitrocefin hydrolysis, epi-absorbance fluorescence; inhibition, % at 5.6 µM; 1,300 tested, under 10 active; call rule not given here
VIM-2 FRET inh = VIM-2 FRET inhibition, artifact counter-screen; 1,300 compounds, 23% hits; shares compounds with VIM-2 inhibitor; AID 1857; purified VIM-2, CCF2 FRET substrate hydrolysis; inhibition, % at 5.6 µM;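 active = inhibition above the mean of all tested compounds plus 3 SD, cut at about 19% in these data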
TEM-1 inh = selectivity counter-screen for VIM-2 inhibitors: E. coli TEM-1 inhibitors; shares compounds with VIM-2 inhibitor; Purified TEM-1, nitrocefin hydrolysis, epi-absorbance fluorescence; inhibition, % at 5.6 µM; 1,300 compounds, 3% hits;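 active = inhibition above that campaign's mean inhibition plus 3 SD, cut at about 0.46% in these data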
Target sequence (P62593 whole entry, looked up): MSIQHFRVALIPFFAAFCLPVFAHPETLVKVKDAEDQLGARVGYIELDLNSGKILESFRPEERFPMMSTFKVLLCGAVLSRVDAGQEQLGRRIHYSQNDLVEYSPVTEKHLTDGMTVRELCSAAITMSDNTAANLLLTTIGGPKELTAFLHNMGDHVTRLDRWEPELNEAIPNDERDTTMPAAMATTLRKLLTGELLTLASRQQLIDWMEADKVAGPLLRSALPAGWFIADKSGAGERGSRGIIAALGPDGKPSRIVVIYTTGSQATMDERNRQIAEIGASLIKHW
VIM-2 inh conf = confirmation of P. aeruginosa VIM-2 metallo-beta-lactamase inhibitors; shares compounds with VIM-2 inhibitor; purified VIM-2, nitrocefin hydrolysis, epi-absorbance; inhibition, % at 5.6 µM; 1,300 compounds, 96% hits;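 active = inhibition of the VIM-2 beta-lactamase enzyme above about 11% from the earlier first-round screen, limit read from the data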
Numbers stand for hits; 0 = inactive; - = no result given.

SMILES | VIM-2 inhibitor | NadD block | IMP-1 inh-1 | core dimer inh | IMP-1 inh-2 | VIM-2 FRET inh | TEM-1 inh | VIM-2 inh conf
Nc1cccc2[nH]c(=O)c3ccccc3c12 | - | 0 | - | - | - | - | - | -
CCN(CC)Cc1c(C(=O)N/N=C/c2ccc(C)o2)nnn1-c1nonc1N | 0 | 0 | 0 | 0 | - | - | - | -
Clc1ccc(C2=C3CCCCn4c(-c5ccccc5)c[n+](c43)C2)cc1 | 18 | 0 | 0 | 0 | 0 | 0 | 0 | 0
O=C(Nc1cc([N+](=O)[O-])ccc1O)c1cccc([N+](=O)[O-])c1 | 0 | 0 | 0 | 0 | - | - | - | -
Cc1cc(OC(C)C(=O)NCCCn2ccnc2)c2c(C)c(C)c(=O)oc2c1 (stereo not drawn) | 64 | 0 | 0 | 0 | 0 | 0 | 0 | 74
CCOC(=O)C1=C(C)N=c2s/c(=C\c3ccc(C(=O)O)cc3)c(=O)n2C1c1ccc(OC)cc1OC (stereo not drawn) | 0 | 0 | 0 | 0 | - | - | - | -
Cc1c(C)c2c(OCC(=O)N3CCC[C@H]3C(=O)O)cc3c(c2oc1=O)CCC(C)(C)O3 | 70 | 0 | 0 | 0 | 0 | 85 | 0 | 72
CC(C)CN(C(=O)c1ccc(S(=O)(=O)N2CCOCC2)cc1)C1CCS(=O)(=O)C1 (stereo not drawn) | - | 0 | - | 0 | - | - | - | -
CCc1cc(=O)oc2cc(C)cc(OCC(=O)NCCCn3ccnc3)c12 | 51 | 0 | 0 | 0 | 0 | 0 | 0 | 61
COC(=O)c1c(NC(=O)c2ccco2)sc2c1CCN(C(C)=O)C2 | 21 | 0 | 0 | 0 | 0 | 0 | 0 | 30
Clc1ccc(CNc2ncnc3[nH]ncc23)c(Cl)c1 | - | 0 | - | - | - | - | - | -
Cc1cc(C(=O)c2ccc3ccccc3c2)c(C)o1 | - | 0 | - | 0 | - | - | - | -
CC1CC(C)CN(CCCNC(=O)C2CCN(c3ncnc4c3sc3cccc(F)c34)CC2)C1 (stereo not drawn) | 25 | - | 0 | 0 | 0 | 0 | 0 | 36
Cc1cc(OCC(=O)Nc2cccnc2)c2c(C)c(C)c(=O)oc2c1 | 60.8 | 0 | 0 | 0 | 0 | 0 | 0 | 67.8
Cn1nc(C(C)(C)C)cc1N1C(=O)CCC1(C)C(=O)NC1CCCC1 (stereo not drawn) | - | 0 | - | - | - | - | - | -
C=CCSc1nc2c(C(=O)OCC)nnn2c2ccccc12 | 28 | 0 | 0 | - | 0 | 0 | 0 | 39
CCOc1ccccc1Nc1cc(C)nc2nc(C)nn12 | 15 | 0 | 0 | 0 | 0 | 0 | 0.5 | 28
CN1CCN(c2ccc(NC(=O)COc3ccc4ccccc4c3)cc2)CC1 | 0 | 0 | 0 | 0 | - | - | - | -
Cc1cc(OCC(=O)NCc2ccncc2)c2c(C)c(C)c(=O)oc2c1 | 43.8 | 0 | 0 | 0 | 0 | 0 | 0 | 55.1
CC(C)[C@H](NC(=O)c1ccccc1Cl)C(=O)Nc1ccc(S(=O)(=O)Nc2nccs2)cc1 | - | 0 | - | - | - | - | - | -
O=C(NCCCN1CCOCC1)c1nn2c(C(F)(F)F)cc(-c3ccco3)nc2c1Cl | 12.3 | 0 | 0 | 0 | 0 | 0 | 0 | 17.9
C=C(C)CSc1cc(C)c(C#N)c2nc3ccccc3n12 | 17 | 0 | 0 | 0 | 0 | 0 | 0 | 21
Cn1c(C(=O)NCCN2CCCCCC2)cc2c(=O)n(C)c3ccccc3c21 | 19 | 0 | 0 | 0 | 0 | 0 | 0 | 29
CN(C)CCN(Cc1cc2cc3c(cc2nc1Cl)OCO3)C(=O)c1ccco1 | 0 | 0 | 0 | 0 | - | - | - | -
Cc1ccc(CNC(=O)Cc2csc(Nc3nc(=S)[nH]c4ccccc34)n2)cc1 | 0 | - | 0 | 0 | - | - | - | -
SMILES | VIM-2 inhibitor | NadD block | IMP-1 inh-1 | core dimer inh | IMP-1 inh-2 | VIM-2 FRET inh | TEM-1 inh | VIM-2 inh conf
NS(=O)(=O)c1ccc(O)c(N2C(=O)c3cccc4c(C(=O)c5ccccc5)ccc(c34)C2=O)c1 | 0 | - | 0 | - | - | - | - | -
CC(/C=N/n1c(-c2ccco2)n[nH]c1=S)=C\c1ccccc1 | 13 | 0 | 0 | 0 | 0 | 40 | 0 | 23
CCC(C)NC(=O)c1cc2c(=O)n3cccc(C)c3nc2s1 (stereo not drawn) | 20.2 | 0 | 0 | 0 | 0 | 0 | 0 | 26.7
Cn1c(C(=O)NCCCN2CCOCC2)cc2c(=O)n(C)c3ccccc3c21 | 18 | 0 | 0 | 0 | 0 | 0 | 0 | 28
Cc1nc2ccccc2c2oc(C(=O)NCCCN3CCCC(C)C3)cc12 (stereo not drawn) | 18.4 | 0 | 0 | 0 | 0 | 0 | 0 | 29.4
COc1ccc(NC(=O)Cn2cc(S(=O)(=O)Cc3ccccc3)c3ccccc32)c(OC)c1 | 0 | 0 | 0 | 52 | - | - | - | -
COc1ccc2c(c1OC)OCC2C (stereo not drawn) | - | 0 | - | - | - | - | - | -
Cc1[nH]c2ccccc2c1C(=O)CSC(=S)N(C)C | 0 | 0 | 0 | 0 | - | - | - | -
Cc1cc(OCC(=O)Nc2ccc(CCO)cc2)c2c(C)c(C)c(=O)oc2c1 | 0 | 0 | 0 | 0 | - | - | - | -
Clc1ccc(-c2ccc(CNCc3ccccn3)o2)cc1 | 24.2 | 0 | 0 | 0 | 0 | 0 | 0 | 42.3
COc1ccc(C2=Nn3c(nnc3-c3ccccc3OC)SC2)cc1OC | 14 | 0 | 0 | 0 | 0 | 0 | 0 | 27
